Activity calls are given as the source filed them. The calls are words filed in the database; no cut-off is given here.

The target of experiment [1] is T1, Glycogen synthase kinase-3 beta (Homo sapiens, UniProt P49841). The experiment is described as follows: Inhibition of human recombinant GSKbeta at 25 uM. Summed up:
(§1)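 Recombinant human GSK-3β in 11 mM MOPS pH 7.4, 0.2 mM EDTA, 1.25 mM EGTA, 26.25 mM MgCl2, 0.25 mM orthovanadate. Substrate was 62.5 µM GS-2 peptide, with γ-[33P]ATP plus unlabeled ATP at 12.5 µM final. Reaction ran 30 min at 30 °C. Aliquots were spotted on P81 phosphocellulose, washed and scintillation-counted. IC50 came from nonlinear regression of inhibition curves.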
Target sequence in this assay (P49841 whole entry, looked up): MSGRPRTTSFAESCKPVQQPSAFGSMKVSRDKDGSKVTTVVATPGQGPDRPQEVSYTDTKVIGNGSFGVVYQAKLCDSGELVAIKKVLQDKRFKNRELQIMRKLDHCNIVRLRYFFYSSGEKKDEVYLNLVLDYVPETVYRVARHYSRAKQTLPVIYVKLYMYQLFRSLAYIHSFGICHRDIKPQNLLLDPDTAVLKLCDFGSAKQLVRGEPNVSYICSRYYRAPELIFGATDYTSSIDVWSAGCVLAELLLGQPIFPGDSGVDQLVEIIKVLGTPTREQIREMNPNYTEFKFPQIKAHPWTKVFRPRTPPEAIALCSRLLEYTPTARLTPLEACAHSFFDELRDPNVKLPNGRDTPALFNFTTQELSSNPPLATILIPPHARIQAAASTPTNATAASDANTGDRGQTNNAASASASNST

The target in experiment [2] is T1, Glycogen synthase kinase-3 beta. Kind of experiment: Inhibition of human recombinant GSKbeta. Summed up:
as §1
Target sequence in this assay (P49841 whole entry): as the sequence (P49841 whole entry, looked up) above

A short description of experiment [3]: Inhibition of recombinant MAPK. Summed up:
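ERK1 (recombinant MAP kinase) in ADBI buffer (20 mM MOPS pH 7.2, 25 mM β-glycerol phosphate, 5 mM EGTA, 1 mM sodium orthovanadate) with 10 µg myelin basic protein as substrate. ATP at 20 µM final. Incubated 15 min; otherwise as the GSK-3β radiometric P81 filter assay.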

The nature of experiment [4]: Inhibition of recombinant PKA. Summed up:
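Recombinant PKA catalytic subunit in ADBI buffer with Kemptide substrate and 35 µM unlabeled ATP. Incubated 20 min; otherwise as the other kinase assays (γ-[33P]ATP, P81 filter binding, scintillation counting).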

The target in experiment [5] is Glycogen synthase kinase-3 alpha (Homo sapiens) (UniProt P49840). The experiment is described as follows: Inhibition of recombinant GSKalpha. Summed up:
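Recombinant GSK-3α, run as the GSK-3β radiometric protocol: MOPS pH 7.4 buffer with EDTA, EGTA, MgCl2 and orthovanadate, plus γ-[33P]ATP. GS-2 peptide at 20 µM final and ATP at 26 µM. Incubated 12 min, then P81 filter binding and scintillation counting. IC50 by nonlinear regression.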

The target in experiment [6] is Cyclin-dependent kinase 1 (Homo sapiens) (UniProt P06493). The experiment is described as follows: Inhibition of recombinant CDK1. Summed up:
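Recombinant CDK-1 in ADBI buffer (20 mM MOPS pH 7.2, 25 mM β-glycerol phosphate, 5 mM EGTA, 1 mM sodium orthovanadate). Histone H1 substrate at […] and ATP at 22 µM final. Reaction run 15 min at 30 °C.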

For experiment [7], the target named is Cyclin-dependent kinase 5/CDK5 activator 1 (Homo sapiens, UniProt Q00535). Kind of experiment: Inhibition of human recombinant CDK5/p35. Format: protein-complex assay. The method in brief:
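Human recombinant cdk5-p35 with histone H1 substrate, run as the GSK-3β protocol: 11 mM MOPS pH 7.4, 0.2 mM EDTA, 1.25 mM EGTA, 26.25 mM MgCl2, 0.25 mM sodium orthovanadate, γ-[33P]ATP plus unlabeled ATP (12.5 µM final). Incubated 30 min at 30 °C, spotted on P81 phosphocellulose, washed, scintillation counted. IC50 by nonlinear regression of inhibition curves.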

Chain of Cyclin-dependent kinase 5/CDK5 activator 1 (Q00535 whole entry): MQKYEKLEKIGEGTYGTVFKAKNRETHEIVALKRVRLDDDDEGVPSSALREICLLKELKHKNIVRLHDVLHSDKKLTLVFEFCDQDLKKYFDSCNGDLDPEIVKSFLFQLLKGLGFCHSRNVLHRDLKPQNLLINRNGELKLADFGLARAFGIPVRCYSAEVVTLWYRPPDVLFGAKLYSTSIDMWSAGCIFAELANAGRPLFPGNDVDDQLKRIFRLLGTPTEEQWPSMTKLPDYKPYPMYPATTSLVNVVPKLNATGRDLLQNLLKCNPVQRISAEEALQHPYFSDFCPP
Chain of Cyclin-dependent kinase 5/CDK5 activator 1 (Q15078 whole entry, further chain): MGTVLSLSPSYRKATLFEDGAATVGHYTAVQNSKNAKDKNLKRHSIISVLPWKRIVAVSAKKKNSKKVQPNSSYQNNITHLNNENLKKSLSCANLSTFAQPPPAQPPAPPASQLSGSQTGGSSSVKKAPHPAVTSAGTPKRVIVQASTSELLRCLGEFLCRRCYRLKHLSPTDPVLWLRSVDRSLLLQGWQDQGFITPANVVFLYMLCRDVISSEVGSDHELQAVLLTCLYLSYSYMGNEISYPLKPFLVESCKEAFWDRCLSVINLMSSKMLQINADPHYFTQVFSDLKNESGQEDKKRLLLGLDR
Chain of Glycogen synthase kinase-3 alpha (Homo sapiens) (P49840 2-483 limits assumed): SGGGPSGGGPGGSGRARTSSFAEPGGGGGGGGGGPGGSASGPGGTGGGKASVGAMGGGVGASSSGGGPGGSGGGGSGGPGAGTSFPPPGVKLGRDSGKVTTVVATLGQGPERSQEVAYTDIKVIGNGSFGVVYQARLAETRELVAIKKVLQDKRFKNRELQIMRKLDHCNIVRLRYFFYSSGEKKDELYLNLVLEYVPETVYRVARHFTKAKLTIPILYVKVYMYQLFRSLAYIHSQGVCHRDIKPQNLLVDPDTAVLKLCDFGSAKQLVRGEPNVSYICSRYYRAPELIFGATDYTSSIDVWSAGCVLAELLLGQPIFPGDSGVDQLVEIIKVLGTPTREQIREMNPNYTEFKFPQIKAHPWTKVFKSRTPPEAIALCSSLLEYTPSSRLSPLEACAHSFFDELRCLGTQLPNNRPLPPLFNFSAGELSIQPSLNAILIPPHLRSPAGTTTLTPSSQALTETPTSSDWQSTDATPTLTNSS
Chain of Cyclin-dependent kinase 1 (Homo sapiens) (P06493 whole entry, looked up): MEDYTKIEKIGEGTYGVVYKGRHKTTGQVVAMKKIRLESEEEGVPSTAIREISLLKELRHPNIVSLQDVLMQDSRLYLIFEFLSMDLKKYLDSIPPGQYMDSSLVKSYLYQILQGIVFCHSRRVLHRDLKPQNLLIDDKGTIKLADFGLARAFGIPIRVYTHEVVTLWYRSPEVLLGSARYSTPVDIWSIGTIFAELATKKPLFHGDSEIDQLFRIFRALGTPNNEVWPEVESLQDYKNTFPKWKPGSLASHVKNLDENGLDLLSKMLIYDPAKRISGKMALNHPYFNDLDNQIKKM

Take `CC(C)COc1cccc2c3ccnc(C4=C[C@@]5(O)CC/C=C\CCCCN6CCC4[C@]4(C[C@@H]7/C=C\CCCCN7[C@H]45)C6)c3n(CC(C)C)c12` (stereo not given in full): the inhibition in experiment [1] came to 24.2%.

Regarding `C1=C(c2nccc3c2[nH]c2ccccc23)C2CCN3CCCC/C=C\C/C=C/1[C@@H]1N4CCCC/C=C\[C@H]4C[C@]21C3` (stereo not given in full) [12,13-DEHYDROMANZAMINE A], the inhibition in experiment [1] amounted to 71.2%. For the same molecule, in experiment [2], the IC50 amounted to 5.4 µM. Regarding `Oc1ccc2[nH]c3c(C4=C[C@@]5(O)CC/C=C\CCCCN6CCC4[C@]4(C[C@@H]7/C=C\CCCCN7[C@H]45)C6)nccc3c2c1` (stereo not given in full), in experiment [1], the inhibition was 74.3%. For the same molecule, the IC50 in experiment [2] stood at 16.6 µM. Regarding `COc1cccc2c3ccnc(C4=C[C@@]5(O)CC/C=C\CCCCN6CCC4[C@]4(C[C@@H]7/C=C\CCCCN7[C@H]45)C6)c3n(C)c12` (stereo not given in full), the inhibition in experiment [1] turned out to be 72.4%.

With `CC(=O)Oc1cccc2c1[nH]c1c(C3=C/C4=C/C/C=C\CCCCN5CCC3[C@]3(C[C@@H]6/C=C\CCCCN6[C@@H]43)C5)nccc12` (stereo not given in full) [12,13-DEHYDRO-8-O-ACETYLMANZAMINE A], the inhibition in experiment [1] came to 79.1%. Moreover, the IC50 in experiment [2] came out at 4.8 µM. As to `O=C1CCCN2[C@@H](CC1)C[C@]13CN4CCCC/C=C\CC[C@](O)(C=C(c5nccc6c5[nH]c5c(OS(=O)(=O)c7ccc(Cl)cc7)cccc56)C1CC4)[C@H]23` (stereo not given in full), the inhibition in experiment [1] worked out at 76.7%. The IC50 in experiment [2] was 7.2 µM. Take `Cc1ccc(S(=O)(=O)Oc2cccc3c2[nH]c2c(C4=C[C@@]5(O)CC/C=C\CCCCN6CCC4[C@]4(C[C@H]7/C=C\CCCCN7[C@H]45)C6)nccc23)cc1` (stereo not given in full): in experiment [1], the inhibition came to 80.4%.

On to `CCOc1cccc2c3ccnc(C4=C[C@@]5(O)CC/C=C\CCCCN6CCC4[C@]4(C[C@@H]7/C=C\CCCCN7[C@H]45)C6)c3n(CC)c12` (stereo not given in full) [9-N-ETHYL-8-ETHOXY-MANZAMINE A], for which the inhibition in experiment [1] stood at 78%. In experiment [2], the IC50 was 10.4 µM. On to `O=C1CCCN2[C@@H](CC1)C[C@]13CN4CCCC/C=C\CC[C@](O)(C=C(c5nccc6c5[nH]c5ccccc56)C1CC4)[C@H]23` (stereo not given in full) [MANZAMINE E], for which the IC50 in experiment [2] is 25 µM. On to `O[C@]12C=C(c3nccc4c3[nH]c3ccccc34)[C@@H]3CCN(CCCC/C=C\CC1)C[C@@]31C[C@@H]3/C=C\CCCCN3[C@H]12` [MANZAMINE A], for which the outcome in experiment [3], in experiment [4], in experiment [5] and in experiment [6] was inactive. Besides, the IC50 in experiment [2] came out at 10.2 µM; in experiment [7] it was 1.5 µM. Regarding `Oc1cccc2c1[nH]c1c(C3=C[C@@]4(O)CC/C=C\CCCCN5CC[C@@H]3[C@]3(CC6/C=C\CCCCN6[C@H]34)C5)nccc12` (stereo not given in full), the IC50 in experiment [2] worked out at 4.8 µM. In the case of `O[C@]12C=C(c3nccc4c3[nH]c3ccccc34)[C@@H]3CCN(CCCCCCCC1)C[C@@]31C[C@@H]3CCCCCCN3[C@H]12`, the inhibition in experiment [1] is 0%. Take `O[C@]12C=C(c3nccc4c3[nH]c3ccccc34)C3CCN(CCCC/C=C\CC1)C[C@@]31C[C@]34CC[C@H](CCCN3[C@H]12)O4` (stereo not given in full): the inhibition in experiment [1] turned out to be 88.4%. For `O=C1CCCN2[C@@H](CC1)C[C@]13CN4CCCC/C=C\CC[C@](O)(C=C(c5nccc6c5[nH]c5c(OS(=O)(=O)c7ccc(Br)cc7)cccc56)C1CC4)[C@H]23` (stereo not given in full), the inhibition in experiment [1] stood at 63%. The IC50 in experiment [2] is 23 µM. `CCCCCCCCCCCCn1c2ccccc2c2ccnc(C3=C[C@@]4(O)CC/C=C\CCCCN5CC[C@@H]3[C@]3(C[C@@H]6/C=C\CCCCN6[C@H]34)C5)c21`: the inhibition in experiment [1] was 0%. Take `Oc1cccc2c1[nH]c1c(C3=C[C@@]4(O)CCCCCCCCN5CCC3[C@]3(C[C@@H]6CCCCCCN6[C@H]34)C5)nccc12` (stereo not given in full): the inhibition in experiment [1] came to 29%.

For `COC(=O)CCCCn1c2ccccc2c2ccnc(C3=C[C@@]4(O)CC/C=C\CCCCN5CCC3[C@]3(C[C@@H]6/C=C\CCCCN6[C@H]34)C5)c21` (stereo not given in full), in experiment [1], the inhibition came to 3%.

As for `CC(=O)Nc1nc(C)c(S(=O)(=O)Oc2cccc3c2[nH]c2c(C4=C[C@@]5(O)CC/C=C\CCCCN6CCC4[C@]4(C[C@@H]7CCC(=O)CCCN7[C@H]45)C6)nccc23)s1` (stereo not given in full), the inhibition in experiment [1] was 78.8%. Further, in experiment [2], the IC50 was found to be 8.5 µM.

What is called inhibition is the change of the read-out against control, counted positive when it falls. A word on the IC50: it is the concentration that gives 50% inhibition.
